# Assay results reported in PMC3419596 (Cell stem cell, 2012).
# “Also recorded” adds a separate entry of the source. Where two headings read alike, the source gives them in different places.
# B1: TGFβ2: TGFβ family member ligand added to ESC cultures (protein, UniProt P61812 303-414, looked up)
# Transforming growth factor …: ALDAAYCFRNVQDNCCLRPLYIDFKRDLGWKWIHEPKGYNANFCAGACPYLWSSDTQHSRVLSLYNTINPEASASPCCVSQDLEPLTILYYIGKTPKIEQLSNMIVKSCKCS
# Columns and labels:
# T-GFP mESCs = assay: Mesoderm inhibition assay, T-GFP mESC flow cytometry; assay type: cell-based, mouse; conditions: added at day 1 of differentiation
# Myh6-GFP mESC = assay: mESC cardiogenesis assay, Myh6-GFP reporter; assay type: cell-based, mouse
# H9 hESC = assay: hESC; assay type: cell-based, human
# TGFBR2 [1] = assay: TGFBR2 internalization; assay type: cell-based; conditions: HA-TGFBR2-mCherry, presence of TGFβ2 ligand
# TGFβ2 signaling = assay: SBE4-Luc; assay type: cell-based, human; conditions: for IC50: read-out: IC50 TGFβ2 signaling inhibition (SBE4-Luc)
# In short: (§1)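 HEK293T cells grown in high-glucose DMEM with 1% FBS are co-transfected with SBE4-firefly luciferase and CMV-Renilla luciferase. After 12 h adhesion they are stimulated with Activin A or TGFβ2 (15 ng/ml each), with inhibitor added at the same time. Luminescence is read by dual-luciferase assay. IC50 comes from a log(inhibitor) vs normalized response fit, with toxic doses excluded; Emax is given as % inhibition. Data are mean ± SEM.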
# [2] = tested on: other tyrosine kinase receptors; assay: Levels of other tyrosine kinase receptors; assay type: cell-based
# [3] = tested on: Activin A signaling (Lefty1 target gene); assay: Lefty1 mRNA in Cripto−/− mESC, Activin A-induced; assay type: cell-based, mouse; conditions: 5μM, Cripto−/− mESCs
# In short: (§2)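 Cripto−/− mESCs are moved to serum-free conditions. At day 2 of embryoid body formation they receive 15 ng/ml Activin A or 15 ng/ml TGFβ2 together with test compound. Lefty1 mRNA is measured by RT-qPCR (SYBR Green) on cDNA from total RNA. The TGFβ2 arm is also run as a time course, with a serum-free-medium-alone control. Data are mean ± SEM of ≥3 biological replicates; Student's t-test.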
# [4] = tested on: Cripto−/− mESC, Activin A-induced mesoderm; assay: T gene expression in Cripto−/− mESC, mesoderm induced by Activin A; assay type: cell-based, mouse
# In short: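 Mesoderm assay in Cripto−/− mESCs under serum-free conditions. At day 2 of embryoid body formation, cells are given 15 ng/ml Activin A plus test compound. T (Brachyury) mRNA is quantified by RT-qPCR (SYBR Green) on cDNA from total RNA and compared with no-Activin and Activin-alone controls. Data are mean ± SEM of ≥3 biological replicates; Student's t-test.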
# [5] = tested on: SMAD2/3 phosphorylation induced by Activin A; assay: p-SMAD2/3 Western blot in HEK293T cells, Activin A stimulation; assay type: cell-based, human
# In short: (§3)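 HEK293T cells are treated with test compound and stimulated with Activin A or TGFβ. Cells are washed in cold PBS, lifted with enzyme-free buffer and lysed in ice-cold RIPA with protease and phosphatase inhibitors. Lysates are run on 10% SDS-Tris-glycine gels, blotted to PVDF and blocked and probed in 5% skim milk/TBST; detection by ECL or infrared imaging. p-SMAD2/3 is normalized to GAPD and total SMAD2/3 and reported as % inhibition.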
# [6] = tested on: Cripto−/− mESC, TGFβ2-induced mesoderm; assay: T gene expression in Cripto−/− mESC, mesoderm induced by TGFβ2; assay type: cell-based, mouse
# In short: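 Cripto−/− mESC were moved to serum-free conditions as embryoid bodies. At day 2 of EB formation they received 15 ng/ml TGFβ2 together with test compound. T expression was measured by RT-qPCR. Comparisons were made against a no-TGFβ2 control and against TGFβ2 alone. Mean ± SEM of ≥3 biological replicates; Student's t-test.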
# [7] = tested on: TGFβ2 signaling (Lefty1 target gene); assay: Lefty1 mRNA in Cripto−/− mESC, TGFβ2-induced; assay type: cell-based, mouse; conditions: Cripto−/− mESCs
# In short: as §2
# calcium channel = assay: Calcium inhibition as mechanism of ITD-1 activities
# [8] = target: type I (TGFBR1) TGFβ receptor (Homo sapiens, UniProt P36897); assay: TGFBR1 kinase activity; assay type: biochemical
# TGFBR1 = TGFBR1 protein levels by Western blot, overexpressed in HEK293T; assay type: cell-based, human; conditions: 24h, 5μM
# HEK293T cells = assay: Toxicity control for inhibitory activity; assay type: cell-based, human
# In short: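 Toxicity in the reporter assays is judged from Renilla luciferase levels, Alamar Blue viability or microscopy. Doses judged toxic are removed before IC50/EC50 curve fitting.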
# Wnt signaling = Wnt signaling inhibition; assay type: cell-based
# BMP signaling = BMP signaling inhibition; assay type: cell-based
# TGFBR2 [9] = assay: TGFBR2 protein levels by Western blot; assay type: cell-based, human; conditions: overexpressed in HEK293T, 24h, 5μM
# TGFBR2 [10] = target: TGFBR2 (Homo sapiens, UniProt P37173); assay: TGFBR2 protein levels by Western blot; assay type: cell-based; conditions: HEK293T, DLD1 and A549 cells, 5μM
# [11] = tested on: SMAD2/3 phosphorylation induced by TGFβ2; assay: p-SMAD2/3 Western blot in HEK293T cells, TGFβ2 stimulation; assay type: cell-based, human
# In short: as §3
# [12] = target: type II (TGFBR2) TGFβ receptor (Homo sapiens, UniProt P37173); assay: TGFBR2 kinase activity; assay type: biochemical
# Activin A signaling = assay: SBE4-Luc; assay type: cell-based, human; conditions: HEK293T, Activin A 15ng/ml
# In short: as §1
# mESC = assay: RT-qPCR of germ layer and lineage markers in mESC; assay type: cell-based, mouse
# HA-TGFBR2-mCherry = assay: Flow cytometry receptor degradation assay with HA-TGFBR2-mCherry in HEK293T; assay type: cell-based, human
# [13] = added day 3-5 of differentiation
# [14] = given at day 1 of differentiation
# Sequence of type II (TGFBR2) TGFβ receptor (P37173 23-567, species assumed): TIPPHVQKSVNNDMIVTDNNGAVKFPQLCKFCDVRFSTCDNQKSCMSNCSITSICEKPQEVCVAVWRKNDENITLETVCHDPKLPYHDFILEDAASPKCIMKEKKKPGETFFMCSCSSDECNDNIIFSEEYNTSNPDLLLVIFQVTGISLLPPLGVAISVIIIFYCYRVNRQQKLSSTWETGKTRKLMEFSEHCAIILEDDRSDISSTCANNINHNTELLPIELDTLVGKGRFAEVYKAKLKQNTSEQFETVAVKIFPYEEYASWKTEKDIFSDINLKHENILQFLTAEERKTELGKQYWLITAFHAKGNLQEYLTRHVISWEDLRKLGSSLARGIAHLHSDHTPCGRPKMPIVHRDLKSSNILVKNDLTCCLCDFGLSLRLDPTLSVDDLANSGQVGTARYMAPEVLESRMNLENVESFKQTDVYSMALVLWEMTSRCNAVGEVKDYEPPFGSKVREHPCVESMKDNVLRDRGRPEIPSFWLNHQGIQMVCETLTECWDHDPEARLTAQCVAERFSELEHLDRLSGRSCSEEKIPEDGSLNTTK
# Sequence of TGFBR2 (Homo sapiens, UniProt P37173) (P37173 23-567): as the sequence (P37173 23-567, species assumed) above
# Sequence of type I (TGFBR1) TGFβ receptor (P36897 34-503, species assumed): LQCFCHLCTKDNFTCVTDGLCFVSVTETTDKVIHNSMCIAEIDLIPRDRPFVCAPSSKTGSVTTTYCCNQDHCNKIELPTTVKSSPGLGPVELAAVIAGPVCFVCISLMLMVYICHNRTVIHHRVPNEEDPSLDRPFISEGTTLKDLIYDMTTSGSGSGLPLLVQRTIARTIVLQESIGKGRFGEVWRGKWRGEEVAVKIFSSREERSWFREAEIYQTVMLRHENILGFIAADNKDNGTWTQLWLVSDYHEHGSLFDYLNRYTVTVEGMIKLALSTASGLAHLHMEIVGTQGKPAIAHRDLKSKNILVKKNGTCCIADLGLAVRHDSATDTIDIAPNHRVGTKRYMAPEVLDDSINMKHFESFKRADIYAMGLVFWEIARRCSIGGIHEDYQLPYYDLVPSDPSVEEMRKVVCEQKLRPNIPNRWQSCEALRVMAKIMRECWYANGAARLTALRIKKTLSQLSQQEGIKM
molecule,measurement,setting,value
IWP,mesoderm induction (T-GFP+ cells),T-GFP mESCs,diminished the number of mesoderm cells
c1cc(-c2cnn3cc(-c4ccc(OCCN5CCCCC5)cc4)cnc23)ccn1 [Dorsomorphin],mesoderm induction (T-GFP+ cells),T-GFP mESCs,did not affect mesoderm
"c1ccc(-c2[nH]ncc2-c2ccnc3ccccc23)nc1 [LY-364947, reference compound]",cardiogenesis (Myh6-GFP),Myh6-GFP mESC; [13],drove cardiomyogenesis
same,mesoderm induction (T-GFP+ cells),T-GFP mESCs,diminished the number of mesoderm cells
"NC(=O)c1ccc(-c2nc(-c3ccc4c(c3)OCO4)c(-c3ccccn3)[nH]2)cc1 [SB-431542, reference compound]",cardiogenesis in hESC,"H9 hESC; mesoderm patterning stage, data not shown",completely blocked cardiogenesis
same,immediate internalization of TGFBR2,TGFBR2 [1],abolished internalization
same,IC50,"TGFβ2 signaling; Homo sapiens, HEK-293T",70 nM
same,cardiogenesis (Myh6-GFP),Myh6-GFP mESC; [13],drove cardiomyogenesis
same,mesoderm induction (T-GFP+ cells),T-GFP mESCs,diminished the number of mesoderm cells
CCOC(=O)C1=C(C)NC2=C(C(=O)CC(C)(C)C2)C1c1ccc(-c2ccccc2)cc1 (stereo not drawn) [ITD-1],effect on other tyrosine kinase receptors,[2],did not affect other tyrosine kinase receptors
same,induction of Lefty1 in response to Activin A,[3],not to Activin A
same,mesoderm induced by Activin A (T gene expression),[4],not by Activin A
same,phosphorylation of SMAD2/3 in response to Activin A,[5],only minimally
same,mesoderm induced by TGFβ (T gene expression),[6],selectively blocked mesoderm induced by TGFβ
same,induction of Lefty1 in response to TGFβ2,[7]; 5μM,effectively blocked induction
same,additional time needed to inhibit Lefty1 expression compared to SB-431542,[7]; TGFβ2 treatment,~ 3 h
same,enhancement of TNNT2+ cardiomyocyte yield,"H9 hESC; added day 1-5, analysed day 6",~ 30%
same,resulting cardiomyocytes (TNNT2+),"H9 hESC; added day 1-5, analysed day 6",~ 60%
same,role of calcium inhibition in ITD-1 activities,calcium channel,no evidence was found for a role through calcium inhibition
same,TGFBR1 kinase activity,[8],did not block the kinase activity
same,TGFBR1 protein levels,TGFBR1,did not affect TGFBR1
same,toxicity as cause of inhibitory activity,HEK293T cells,Toxicity was not responsible
same,immediate internalization of TGFBR2,TGFBR2 [1],did not block immediate internalization of TGFBR2
same,"efficacy of TGFβ2 signaling inhibition (Emax, % inhibition)","TGFβ2 signaling; HEK293T, SBE4-Luc",92%
same,IC50,"TGFβ2 signaling; HEK293T, TGFβ2 15ng/ml",850 nM
same,cardiogenesis (Myh6-GFP),"Myh6-GFP mESC; added day 1-3 of differentiation, before mesoderm induction",completely abolished cardiogenesis
same,cardiogenesis (Myh6-GFP),Myh6-GFP mESC; [13],drove cardiomyogenesis; also recorded: optimally promoted cardiogenesis and beating cell clusters
same,Wnt signaling inhibition,Wnt signaling,did not inhibit Wnt signaling; also recorded: not inhibited
same,BMP signaling inhibition,BMP signaling,not inhibited
same,TGFBR2 protein levels,TGFBR2 [9],strongly downregulated TGFBR2 protein levels
same,endogenous TGFBR2 levels,TGFBR2 [10],decreased endogenous TGFBR2 levels
same,phosphorylation of SMAD2/3 induced by TGFβ2,[11],potently blocked phosphorylation
same,TGFBR2 kinase activity,[12],did not block the kinase activity
same,Activin A signal inhibition (SBE4-Luc),Activin A signaling,weak and partial inhibitor
same,germ layer markers at day 5 (RT-qPCR),mESC; [14],induced ectoderm at the expense of mesoderm
same,lineage markers at day 10 (RT-qPCR),mESC; [14],"markers for mesoderm tissues such as heart, endothelium, smooth muscle and blood were all downregulated, while neural markers were upregulated"
same,marker expression at day 5 (RT-qPCR),mESC; mESC treated day 3-5,only the cardiac progenitor specific markers Kdr and Mesp1 were increased
same,marker expression at day 10 (RT-qPCR),mESC; mESC treated day 3-5,only cardiac-specific markers were increased
same,mesoderm induction (T-GFP+ cells),T-GFP mESCs,diminished the number of mesoderm cells
same,"Emax, maximal depletion of HA-TGFBR2",HA-TGFBR2-mCherry; cell surface receptor,~ 80%
same,time needed to reduce TGFBR2 levels,"HA-TGFBR2-mCherry; time course, flow cytometry",At least 6 h
same,time of maximum reduction of TGFBR2 levels,"HA-TGFBR2-mCherry; time course, flow cytometry",≤ 24 h
same,"Emax, maximal depletion of TGFBR2-mCherry",HA-TGFBR2-mCherry; total receptor,~ 50%
CCOC(=O)C1=C(C)NC2=C(C(=O)CC(C)(C)C2)C1c1ccc(-c2ccccc2)cc1 (stereo not drawn) [ITD-1(+)],cardiogenesis (Myh6-GFP),Myh6-GFP mESC; [13],drove cardiomyogenesis
B1,cardiogenesis (Myh6-GFP),Myh6-GFP mESC; [13],inhibited cardiogenesis
